# Results: ChEMBL document CHEMBL1138699, “Design, synthesis, and biological evaluation of the first selective nonpeptide AT2 receptor agonist” (J Med Chem, 2004)
# Key:
# [1] = target: T1, Angiotensin II receptor (AT-1) type-1 (Rattus norvegicus, UniProt P29089+P25095); assay: Displacement of [125I]-Ang II from rat liver membrane angiotensin II type 1 (AT1) receptor
# T1 sequence (P29089 whole entry): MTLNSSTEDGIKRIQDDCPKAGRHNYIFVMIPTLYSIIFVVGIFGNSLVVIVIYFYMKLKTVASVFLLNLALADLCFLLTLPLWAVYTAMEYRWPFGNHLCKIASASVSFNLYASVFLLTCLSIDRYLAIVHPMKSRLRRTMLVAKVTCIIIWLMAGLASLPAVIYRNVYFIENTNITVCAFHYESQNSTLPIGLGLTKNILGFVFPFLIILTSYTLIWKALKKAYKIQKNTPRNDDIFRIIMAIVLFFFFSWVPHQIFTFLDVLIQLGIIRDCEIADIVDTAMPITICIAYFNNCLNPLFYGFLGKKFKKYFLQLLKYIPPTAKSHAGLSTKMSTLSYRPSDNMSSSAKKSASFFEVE
# T1 sequence (P25095 whole entry): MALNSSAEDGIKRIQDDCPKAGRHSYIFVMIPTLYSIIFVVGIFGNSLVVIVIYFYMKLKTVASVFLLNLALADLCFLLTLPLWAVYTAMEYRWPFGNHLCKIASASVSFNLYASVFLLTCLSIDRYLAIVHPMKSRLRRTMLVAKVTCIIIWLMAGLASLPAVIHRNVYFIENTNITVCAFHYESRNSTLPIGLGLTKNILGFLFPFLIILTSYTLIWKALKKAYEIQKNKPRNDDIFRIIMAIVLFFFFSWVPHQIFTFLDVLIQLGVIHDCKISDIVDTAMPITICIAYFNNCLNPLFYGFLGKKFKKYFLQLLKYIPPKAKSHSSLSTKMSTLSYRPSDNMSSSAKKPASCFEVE
# [2] = Half life after oral administration in rat was determined; assay type: ADME, organism-based; settings: in vivo
# Outline: (§1)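 Male Sprague-Dawley rats (ca. 6-7 weeks), triplicate groups; oral gavage at 30, 100 and 300 µg/kg and single iv tail-vein bolus at 30 µg/kg. Tail-vein blood at 30 min and 1, 2, 4, 6, 8, 24 h, heparinized plasma, acetonitrile precipitation, LC-MS/MS (positive-ion SRM 476.3→293.2). Bioavailability from AUC0-8h rather than AUC0-∞.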
# NG108-15 [3] = assay: Concentration of compound required to induce neurite outgrowth in mouse neuroblastoma and rat glioma hybrid NG 108-15 cells was determined; assay type: functional
# Outline: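 NG108-15 cells (passage 7-30) in DMEM/10% FBS/HAT at 37 °C, 7% CO2, plated at 3 × 10^4 cells per 35 mm dish. First stimulation 24 h after plating, agonist given daily over 1 pM-1 µM for 3 days. Phase-contrast scoring: a neurite longer than the cell body counts as positive. At least 140 cells, three independent experiments.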
# NG108-15 [4] = assay: Concentration of compound required to induce cell death of mouse neuroblastoma and rat glioma hybrid NG 108-15 cells was determined; assay type: functional
# Outline: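 NG108-15 neuroblastoma × glioma hybrid cells (passage 7-30) were grown in DMEM with 10% FBS, HAT supplement and gentamycin at 37 °C under 7% CO2. They were treated 24 h after plating, with compound added daily, at 1 pM to 1 µM for 3 days. Cell death was judged by phase-contrast microscopy and micrographs.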
# [5] = Bioavailability after oral administration in rat was determined; range is 20-30; assay type: ADME, organism-based; settings: in vivo, read-out: Bioavailabiility; outline: as §1
# Rattus norvegicus [6] = assay: Concentration of compound required to stimulate secretion of duodenal alkaline secretion in rats when administered intralbuminally was determined; assay type: functional
# Outline: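 Same anaesthetized Sprague-Dawley duodenal pH-stat preparation (saline perfusate titrated to pH 7.4 with 0.02 M HCl). Here the agonist went into the intraluminal perfusate at 100 µM, with PD 123,319 at 150 µM intraluminally for antagonism. Net change over basal at 30-45 min; n = 5.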
# Rattus norvegicus [7] = species: Rattus norvegicus; assay: Compound was tested for its ability to rise duodenal alkaline secretion in rats was determined; assay type: functional
# Outline: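 Anaesthetized (pentobarbital ip 60 mg/kg, then 30 mg kg-1 h-1) nonfasted male Sprague-Dawley rats at 38 °C. Isolated duodenal segment with bile duct diverted, perfused with recirculating isotonic saline. HCO3- output pH-stat titrated to pH 7.4 with 0.02 M HCl. Intravenous infusion; net change is the 30-45 min value minus the last 15 min basal. Mean ± SEM, n = 5; ANOVA with Bonferroni.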
# [8] = target: Type-2 angiotensin II receptor (Sus scrofa); assay: Displacement of [125I]-Ang II from pig uterus membrane angiotensin II type 2 (AT2) receptor
# [9] = target: Mitogen-activated protein kinase 3 (Homo sapiens) (UniProt P27361); assay: Concentration required to abolish MAPK activity in mouse neuroblastoma and rat glioma hybrid NG 108-15 cells; assay type: functional, cell-based
# Chain of Mitogen-activated protein kinase 3 (Homo sapiens) (P27361 whole entry): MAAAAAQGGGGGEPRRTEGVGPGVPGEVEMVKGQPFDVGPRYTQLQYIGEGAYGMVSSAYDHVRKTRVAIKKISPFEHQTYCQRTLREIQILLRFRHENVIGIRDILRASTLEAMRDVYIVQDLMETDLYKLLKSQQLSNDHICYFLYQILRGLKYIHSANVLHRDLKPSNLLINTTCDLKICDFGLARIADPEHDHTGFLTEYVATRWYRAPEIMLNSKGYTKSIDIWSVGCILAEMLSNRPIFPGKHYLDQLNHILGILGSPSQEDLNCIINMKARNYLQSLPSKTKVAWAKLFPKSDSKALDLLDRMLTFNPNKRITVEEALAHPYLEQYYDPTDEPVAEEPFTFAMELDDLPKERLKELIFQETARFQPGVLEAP
compound,measurement,setting,value
CCCCOC(=O)NS(=O)(=O)c1sc(CC(C)C)cc1-c1ccc(CC#N)cc1,Ki,[1],100 nM
CCCCOC(=O)NS(=O)(=O)c1sc(CC(C)C)cc1-c1ccc(Cn2cnc3ccccc32)cc1,Ki,[1],500 nM
CCCCOC(=O)NS(=O)(=O)c1sc(CC(C)C)cc1-c1ccc(Cn2c(CC)nc3ccccc32)cc1,Ki,[1],> 10000 nM
CCCCOC(=O)NS(=O)(=O)c1sc(CC(C)C)cc1-c1ccc(Cn2c(CC)nc3c(C)cc(C)nc32)cc1,IC50,[1],1.1 nM
same,Ki,[1],3.9 nM
CCCCOC(=O)NS(=O)(=O)c1sc(CC(C)C)cc1-c1ccc(C#N)cc1,Ki,[1],> 10000 nM
CCCCOC(=O)NS(=O)(=O)c1sc(CC(C)C)cc1-c1ccc(Cn2ccnc2)cc1 [BULOXIBUTID],half-life,[2],4 h
same,Activity,NG108-15 [3],> 0.1 nM
same,Activity,NG108-15 [4],1 µM
same,bioavailability,[5],< 30%
same,Activity,Rattus norvegicus [6],100 µM
same,Ki,[1],> 10000 nM
same,Activity,Rattus norvegicus [7],0.03 mg/h/kg
CCCCOC(=O)NS(=O)(=O)c1sc(CC(C)C)cc1-c1ccc(Cn2cnc3cccnc32)cc1,Ki,[1],> 10000 nM
Cc1cc(Cn2cnc3c2C[C@@H](C(=O)O)N(C(=O)C(c2ccccc2)c2ccccc2)C3)ccc1N(C)C.O=C(O)C(F)(F)F.O=C(O)C(F)(F)F,Activity,Rattus norvegicus [6],150 µM
same,IC50,[1],> 10000 nM
same,Activity,Rattus norvegicus [7],0.3 mg/h/kg
CCCCOC(=O)NS(=O)(=O)c1ccc(Cc2cccc(OC)c2)cc1-c1ccc(Cn2c(CC)nc3c(C)cc(C)nc32)cc1,IC50,[8],101 nM
same,IC50,[1],1.4 nM
CCCCOC(=O)NS(=O)(=O)c1sc(CC(C)C)cc1Cc1ccc(C#N)cc1,Ki,[1],> 10000 nM
CCCCOC(=O)NS(=O)(=O)c1sc(CC(C)C)cc1-c1ccc(Cn2ccnc2C)cc1,Ki,[1],> 10000 nM
CCCCOC(=O)NS(=O)(=O)c1sc(CC(C)C)cc1Cc1ccc(-n2ccnc2)cc1,Ki,[1],> 10000 nM
COc1cccc(-c2cc(=O)c3ccccc3o2)c1N,Activity,[9],10 µM
